Article PMC13031150 (Acta Pharmaceutica Sinica. B, 2025)

Columns and labels:
KBM5-T315I cells [1] = experiment: CCK-8 cell viability assay, including SynergyFinder synergy analysis; format: cell-based, human
Procedure, shortened: (§1)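 Viability was read by CCK-8. […] A second test compound, 0–80 μmol/L alone or with a TKI, was given for 12 h. δ-scores came from SynergyFinder: >10 synergy, <−10 antagonism. SEM, n = 3.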

KBM5-T315I xenograft = experiment: Subcutaneous KBM5-T315I xenograft in NOD/SCID mice; format: in vivo, mouse; settings: CPU-216 20 mg/kg, NG52 100 mg/kg
VCP-KD-KBM5-T315I cells = experiment: CCK-8 cell viability with synergy analysis in VCP-knockdown cells; format: cell-based, human; settings: NG52 combined with imatinib, 24 h
Procedure, shortened: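 Viability was read by CCK-8, and δ-scores were computed in SynergyFinder (>10 synergy, <−10 antagonism).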

BCR-ABL = BCR-ABL protein level by Western blot; format: cell-based, human; settings: KBM5-T315I, NG52 0–50 μmol/L, 24 h, dose-dependent
KBM5 cells = experiment: CCK-8 cell viability assay, including SynergyFinder synergy analysis; format: cell-based, human; settings: NG52 combined with imatinib, KBM5, 24 h, CCK-8, SynergyFinder
Procedure, shortened: as §1

KBM5-T315I cells [2] = experiment: LDH / lactate production; format: cell-based, human; settings: NG52 6.25–50 μmol/L, 24 h
[3] = tested on: VCP phosphorylation in KBM5-T315I cells; experiment: VCP phosphorylation in cells; format: cell-based, human; settings: 50 μmol/L NG52, 24 h
Procedure, shortened: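 KBM5-T315I cells were treated 24 h with test compound. Lysates were immunoprecipitated with anti-VCP antibody and immunoblotted with a pan-phospho-Ser/Thr antibody.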

KBM5-T315I cells [4] = experiment: Autophagy readouts; format: cell-based, human
[5] = tested on: KBM5-T315I-PGK1-KD, PGK1-OE and PGK1-T378P cells; experiment: CCK-8 cell viability in PGK1-modified KBM5-T315I cells; format: cell-based, human; settings: KBM5-T315I-PGK1-KD versus KBM5-T315I, 24 h
Procedure, shortened: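 KBM5-T315I lines were empty-vector (NC), PGK1-overexpressing (OE), shPGK1 knockdown (KD), or KD re-transfected with PGK1-WT or PGK1-T378P cDNA. […] WT, OE, KD and T378P cells received test compound 0–80 μmol/L for […]. Viability was read by CCK-8; SEM, n = 3.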

[6] = tested on: KBM5-T315I cells-bearing NOD/SCID mice; experiment: Tail-vein KBM5-T315I leukemia model in NOD/SCID mice; format: in vivo, mouse; settings: single agent: imatinib 100 mg/kg, CPU-216 20 mg/kg
Procedure, shortened: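 Female NOD/SCID mice aged 4–6 weeks received sublethal irradiation (1.8 Gy), then KBM5-T315I cells by tail vein within 24 h. After 7 days of engraftment, dosing was on alternate days for 4 weeks, with saline as vehicle. Peripheral-blood human CD45⁺ cells were measured by flow cytometry, along with spleen weight and Kaplan–Meier survival. SEM, n ≥ 3.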

[7] = KBM5-T315I, Western blot, NG52 dose-dependent, CPU-216 0–6 μmol/L, 0–12 h

CC(C)n1cnc2c(Nc3cccc(Cl)c3)nc(NCCO)nc21 [NG52]
Inhibitory effect on cell viability, KBM5-T315I versus KBM5 (KBM5-T315I cells [1]; 0–400 μmol/L, 24 h, CCK-8): better inhibitory effect on KBM5-T315I
Synergy score (KBM5-T315I cells [1]; NG52 combined with imatinib, KBM5-T315I pretreated with 3 μmol/L PKM2-IN-1): 15.16
Synergy score (δ-score) (KBM5-T315I cells [1]; NG52 combined with imatinib, NC (empty vector control) KBM5-T315I cells, 24 h): 15.66
Synergy score (δ-score) (KBM5-T315I cells [1]; NG52 combined with ponatinib, KBM5-T315I, 24 h, CCK-8, SynergyFinder): 10.11
LC3B-II expression in tumor (immunofluorescence) (KBM5-T315I xenograft; imatinib 100 mg/kg): increased
SQSTM1 expression in tumor (immunofluorescence) (KBM5-T315I xenograft; imatinib 100 mg/kg): decreased
Tumor proliferation (Ki-67 staining) (KBM5-T315I xenograft; imatinib 100 mg/kg): significantly reduced
Tumor volume (KBM5-T315I xenograft; intragastric every 48 h, 21 days): reduce
Synergy score (δ-score) (VCP-KD-KBM5-T315I cells): 7.57
BCR-ABL expression (BCR-ABL): reduced
Synergy score (δ-score) (KBM5 cells): −7.32
Effect on LDH levels (KBM5-T315I cells [2]): no significant effect
VCP phosphorylation levels [3]: reduction
Formation of LC3 puncta (KBM5-T315I cells [4]; KBM5-T315I transfected with GFP-LC3B): promote
Beclin 1 ubiquitination (KBM5-T315I cells [4]; KBM5-T315I, NG52 50 μmol/L with 10 μmol/L MG132, 24 h): decreased
Beclin 1 expression and LC3B-II/LC3B-I ratio (KBM5-T315I cells [4]; [7]): increased
SQSTM1 expression (KBM5-T315I cells [4]; [7]): reducing
Autophagic vesicles (transmission electron microscopy) (KBM5-T315I cells [4]; KBM5-T315I, NG52 50 μmol/L, CPU-216 6 μmol/L): marked increase

CC1=C(CSC(=S)N2CCCCC2)C(=O)c2ccccc2C1=O [PKM2-IN-1]
Effect on proliferation (KBM5-T315I cells [1]; 3 μmol/L, 24 h, CCK-8, KBM5-T315I): did not affect
Synergy score (KBM5-T315I cells [1]; PKM2-IN-1 combined with imatinib, KBM5-T315I): −4.49

Cc1ccc(C(=O)Nc2ccc(CN3CCN(C)CC3)c(C(F)(F)F)c2)cc1C#Cc1cnc2cccnn12 [ponatinib]
Sensitivity of PGK1-knockdown cells to the TKI [5]: increased sensitivity

Cc1ccc(NC(=O)c2ccc(CN3CCN(C)CC3)cc2)cc1Nc1nccc(-c2cccnc2)n1 [imatinib]
Reduction of proportion of cells in the blood (HuCD45) [6]: less pronounced
Splenomegaly [6]: alleviated
Sensitivity of PGK1-knockdown cells to the TKI [5]: increased sensitivity
